Measurements taken from article PMC5615838 (Toxicology Reports, 2016).

What was measured:
[1] = in vivo metabolism after single oral dose, plasma; parameters: species or system rat; details: S7958 30 mg/kg bw oral
[2] = JECFA SPET dietary exposure estimate; parameters: species or system human; details: 28- and 90-day toxicology studies
CYP2D6 = CYP2D6 (Homo sapiens, UniProt P10635); test: CYP inhibition, LC–MS/MS assay in human liver microsomes; assay type: in vitro ADME; details: pooled human liver microsomes, probe bufuralol
Outline: (§1)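 Follow-up CYP panel in pooled human liver microsomes with CYP-specific probe substrates; CYP-specific metabolites quantified by LC-MS/MS. Test compound at 10 μM. Percent inhibition reported.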

[3] = system: S. typhimurium strains TA98, TA100, TA1535, TA1537 and E. coli strain WP2 uvrA; test: bacterial reverse mutation test; assay type: cell-based, Salmonella typhimurium, Escherichia coli; details: 50–5000 μg/plate, plate incorporation and pre-incubation, ±S9
CYP2C19 = CYP2C19 (Homo sapiens, UniProt P33261); test: CYP inhibition, LC–MS/MS assay in human liver microsomes; assay type: in vitro ADME; details: pooled human liver microsomes, probe S-mephenytoin
Outline: as §1

[4] = biological target: human bitter receptor hTAS2R8; details: antagonist; cited from earlier work
CYP2C9 [5] = biological target: T1, CYP2C9 (Homo sapiens, UniProt P11712); test: CYP inhibition, LC–MS/MS assay in human liver microsomes; assay type: in vitro ADME; details: pooled human liver microsomes, probe tolbutamide
Outline: as §1

CYP1A2 = biological target: T2, CYP1A2 (Homo sapiens, UniProt P05177); test: as above; assay type: in vitro ADME; details: pooled human liver microsomes, probe ethoxyresorufin
T2 sequence (P05177 1-516): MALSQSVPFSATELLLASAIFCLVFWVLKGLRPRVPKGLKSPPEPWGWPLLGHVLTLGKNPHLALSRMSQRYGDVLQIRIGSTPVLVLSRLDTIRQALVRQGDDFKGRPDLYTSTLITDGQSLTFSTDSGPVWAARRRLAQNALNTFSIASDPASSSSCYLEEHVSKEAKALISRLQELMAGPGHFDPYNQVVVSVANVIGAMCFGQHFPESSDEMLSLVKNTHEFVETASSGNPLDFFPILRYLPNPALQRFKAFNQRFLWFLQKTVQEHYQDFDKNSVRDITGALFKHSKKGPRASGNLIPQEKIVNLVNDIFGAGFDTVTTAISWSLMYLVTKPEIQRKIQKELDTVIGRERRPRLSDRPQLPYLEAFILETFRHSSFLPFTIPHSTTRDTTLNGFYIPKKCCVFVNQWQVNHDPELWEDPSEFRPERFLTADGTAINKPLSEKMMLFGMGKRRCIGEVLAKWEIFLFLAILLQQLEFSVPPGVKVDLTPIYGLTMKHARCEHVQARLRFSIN
Outline: as §1

CYP3A4 = CYP3A4 (Homo sapiens, UniProt P08684); test: as above; assay type: in vitro ADME; details: pooled human liver microsomes, probe midazolam
Outline: as §1

hERG = hERG (Homo sapiens, UniProt Q12809); test: hERG electrophysiology; assay type: cell-based
[6] = 28-day subacute toxicity study, diet; assay type: in vivo, rat; details: 28 days
Outline: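 Diet admix given for 28 consecutive days to Crl:CD(SD) rats, 10/sex/group, at 10, 30 or 100 mg/kg bw/day. H&E-stained paraffin sections of tissues examined microscopically for all control and high-dose (100 mg/kg bw/day) animals.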

CYP2C9 [7] = biological target: T1, CYP2C9; assay type: in vitro ADME
Outline: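 Pooled human liver microsomes preincubated with test compound for 30 min, with and without an NADPH-generating system, then incubated with diclofenac as the CYP2C9 marker substrate. IC50 derived.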

[8] = system: GPCRs, ion channels, nuclear receptors, transporters; test: lead profiling receptor screen; assay type: binding; details: 10 μM
[9] = proof of exposure in 28-day study, plasma concentrations; assay type: in vivo, rat; details: for concentration at 29 day: Crl:CD(SD) (Sprague-Dawley), rat, plasma (peripheral blood), oral; for Hepatic Portal Vein Blood Mean Conc. / Hepatic Portal Vein Blood Mean Conc. Ratio: necropsy
Outline: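 In the 28-day dietary study (10, 30, 100 mg/kg bw/day), plasma test compound measured in peripheral blood taken at 06:00 h GMT on Day 29. Hepatic portal vein blood was sampled from the same animals at necropsy.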

T1 sequence (P11712 whole entry): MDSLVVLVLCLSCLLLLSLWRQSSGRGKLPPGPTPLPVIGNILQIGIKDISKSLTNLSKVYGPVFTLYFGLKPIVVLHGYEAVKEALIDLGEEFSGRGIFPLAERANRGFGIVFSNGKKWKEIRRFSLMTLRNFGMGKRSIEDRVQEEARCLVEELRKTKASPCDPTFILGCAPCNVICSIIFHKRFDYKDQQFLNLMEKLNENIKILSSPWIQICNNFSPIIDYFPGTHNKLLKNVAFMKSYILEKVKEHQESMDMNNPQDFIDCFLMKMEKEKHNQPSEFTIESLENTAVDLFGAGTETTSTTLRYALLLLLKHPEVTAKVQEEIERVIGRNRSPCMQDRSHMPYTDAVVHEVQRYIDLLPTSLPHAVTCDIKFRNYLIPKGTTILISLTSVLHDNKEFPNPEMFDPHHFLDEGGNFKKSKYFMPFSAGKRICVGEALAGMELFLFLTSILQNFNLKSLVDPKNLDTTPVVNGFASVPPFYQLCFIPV
CYP2D6, sequence (P10635 whole entry): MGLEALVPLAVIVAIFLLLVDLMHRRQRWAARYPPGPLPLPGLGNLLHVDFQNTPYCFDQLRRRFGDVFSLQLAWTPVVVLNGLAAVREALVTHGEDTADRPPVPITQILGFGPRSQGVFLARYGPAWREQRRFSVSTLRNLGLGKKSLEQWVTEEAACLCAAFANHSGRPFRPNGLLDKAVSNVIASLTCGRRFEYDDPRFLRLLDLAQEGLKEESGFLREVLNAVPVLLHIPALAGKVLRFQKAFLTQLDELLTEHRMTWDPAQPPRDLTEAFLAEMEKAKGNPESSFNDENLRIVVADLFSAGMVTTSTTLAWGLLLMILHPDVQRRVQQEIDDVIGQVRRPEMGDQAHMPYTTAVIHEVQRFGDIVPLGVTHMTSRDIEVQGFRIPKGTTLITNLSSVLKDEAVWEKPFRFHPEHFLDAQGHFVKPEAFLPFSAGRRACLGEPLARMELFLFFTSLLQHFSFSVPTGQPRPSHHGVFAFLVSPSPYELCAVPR
CYP2C19, sequence (P33261 whole entry): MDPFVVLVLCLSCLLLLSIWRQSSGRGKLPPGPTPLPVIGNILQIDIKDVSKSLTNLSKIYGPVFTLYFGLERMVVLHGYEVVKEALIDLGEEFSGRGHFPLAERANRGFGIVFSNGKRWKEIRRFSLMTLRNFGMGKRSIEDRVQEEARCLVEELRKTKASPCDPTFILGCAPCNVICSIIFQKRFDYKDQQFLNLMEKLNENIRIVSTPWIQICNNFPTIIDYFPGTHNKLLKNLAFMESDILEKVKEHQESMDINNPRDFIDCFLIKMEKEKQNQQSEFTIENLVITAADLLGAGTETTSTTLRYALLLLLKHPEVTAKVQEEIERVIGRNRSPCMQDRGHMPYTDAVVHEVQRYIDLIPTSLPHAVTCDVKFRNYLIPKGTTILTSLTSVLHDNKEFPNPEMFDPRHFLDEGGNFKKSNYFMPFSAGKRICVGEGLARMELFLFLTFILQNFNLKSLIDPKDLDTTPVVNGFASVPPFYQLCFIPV
hERG, sequence (Q12809 whole entry): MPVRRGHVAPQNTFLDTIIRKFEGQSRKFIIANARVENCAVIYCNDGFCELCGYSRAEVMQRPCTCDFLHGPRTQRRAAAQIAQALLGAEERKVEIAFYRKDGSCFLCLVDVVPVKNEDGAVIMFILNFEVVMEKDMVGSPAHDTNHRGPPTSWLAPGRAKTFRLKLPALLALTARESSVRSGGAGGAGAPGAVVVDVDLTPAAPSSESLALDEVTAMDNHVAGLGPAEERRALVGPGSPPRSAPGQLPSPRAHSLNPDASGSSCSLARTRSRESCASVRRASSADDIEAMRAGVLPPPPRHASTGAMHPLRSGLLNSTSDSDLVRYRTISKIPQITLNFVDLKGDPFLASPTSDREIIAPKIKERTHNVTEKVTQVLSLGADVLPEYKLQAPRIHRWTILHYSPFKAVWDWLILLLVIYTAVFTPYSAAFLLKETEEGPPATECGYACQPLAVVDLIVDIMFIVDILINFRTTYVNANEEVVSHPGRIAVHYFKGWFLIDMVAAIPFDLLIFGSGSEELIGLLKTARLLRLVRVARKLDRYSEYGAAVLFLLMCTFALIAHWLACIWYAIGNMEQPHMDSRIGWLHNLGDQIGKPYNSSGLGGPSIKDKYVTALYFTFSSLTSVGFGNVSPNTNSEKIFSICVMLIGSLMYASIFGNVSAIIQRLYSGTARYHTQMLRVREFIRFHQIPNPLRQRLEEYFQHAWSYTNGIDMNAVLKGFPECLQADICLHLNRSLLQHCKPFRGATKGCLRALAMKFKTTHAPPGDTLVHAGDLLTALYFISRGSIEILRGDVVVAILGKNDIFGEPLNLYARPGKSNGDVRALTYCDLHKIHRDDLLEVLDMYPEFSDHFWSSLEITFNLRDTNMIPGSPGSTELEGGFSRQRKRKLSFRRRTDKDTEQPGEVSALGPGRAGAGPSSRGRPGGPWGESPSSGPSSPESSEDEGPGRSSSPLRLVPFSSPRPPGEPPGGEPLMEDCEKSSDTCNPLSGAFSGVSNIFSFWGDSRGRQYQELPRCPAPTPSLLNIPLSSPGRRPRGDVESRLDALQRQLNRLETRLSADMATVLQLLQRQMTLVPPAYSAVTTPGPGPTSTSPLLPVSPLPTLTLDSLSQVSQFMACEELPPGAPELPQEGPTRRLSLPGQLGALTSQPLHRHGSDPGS
CYP3A4, sequence (P08684 whole entry): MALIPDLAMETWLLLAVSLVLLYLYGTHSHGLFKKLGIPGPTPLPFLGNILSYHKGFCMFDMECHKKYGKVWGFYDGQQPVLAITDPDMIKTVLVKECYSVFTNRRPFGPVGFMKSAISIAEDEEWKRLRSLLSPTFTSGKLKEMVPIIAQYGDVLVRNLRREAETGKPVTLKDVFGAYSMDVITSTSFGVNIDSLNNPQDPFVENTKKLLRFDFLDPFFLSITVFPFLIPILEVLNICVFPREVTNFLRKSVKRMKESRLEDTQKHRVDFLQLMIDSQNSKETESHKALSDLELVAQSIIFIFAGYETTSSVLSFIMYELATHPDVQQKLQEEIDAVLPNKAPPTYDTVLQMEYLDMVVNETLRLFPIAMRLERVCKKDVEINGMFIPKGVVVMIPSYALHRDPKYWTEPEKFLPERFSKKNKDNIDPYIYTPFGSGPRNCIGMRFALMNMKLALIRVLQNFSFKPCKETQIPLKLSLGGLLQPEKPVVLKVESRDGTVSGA

## Cc1noc(C)c1Cn1cc(N2C(=O)N(Cc3cccc(O)c3)C(C)(C)C2=O)cn1 [S7958, 3-(1-((3,5-dimethylisoxazol-4-yl)methyl)-1H-pyrazol-4-yl)-1-(3-hydroxybenzyl)-5,5-dimethylimidazolidine-2,4-dione]
[1]
  maximum concentration in plasma: 5.2 ± 7.1 ng/mL
[2]
  NOAEL of 100 mg/kg bw/day as multiple of estimated dietary exposure: 1500 times
CYP2D6
  inhibition at 10 µM: 17%
[3]
  Reverse mutation (in vitro), Result: Negative
CYP2C19
  inhibition at 10 µM: 17%
[4]
  IC50: 0.073 µM
CYP2C9 [5]
  inhibition at 10 µM: 62%
CYP1A2
  inhibition at 10 µM: 16%
CYP3A4
  inhibition at 10 µM: 12%
hERG
  inhibition at 10 µM: < 10%
[6]; 10, 30, 100 mg/kg bw/day food ad-mix, both sexes
  NOAEL: 100 mg/kg bw/day
[6]; up to 100 mg/kg bw/day
  Findings: No test-article related findings
CYP2C9 [7]
  IC50: 8.8 µM
CYP2C9 [7]; 30 min preincubation ±NADPH
  time- or metabolism-dependent inhibition: no evidence of either time- or metabolism-dependent inhibition
[8]
  significant responses (≥50% inhibition or stimulation): No significant responses
[9]; Day 29, 10 mg/kg bw/day, F
  Peripheral Blood Mean Conc. Ratio: 1
[9]; Day 29, 10 mg/kg bw/day, M
  Peripheral Blood Mean Conc. Ratio: 1
[9]; Day 29, 30 mg/kg bw/day, F
  Peripheral Blood Mean Conc. Ratio: 3.6
[9]; Day 29, 30 mg/kg bw/day, M
  Peripheral Blood Mean Conc. Ratio: 4.1
[9]; Day 29, 100 mg/kg bw/day, F
  Peripheral Blood Mean Conc. Ratio: 7.4
[9]; Day 29, 100 mg/kg bw/day, M
  Peripheral Blood Mean Conc. Ratio: 41.5
[9]; female, 10 mg/kg bw/day
  concentration at 29 day: 18.4 ng/mL
[9]; female, 30 mg/kg bw/day
  concentration at 29 day: 66.7 ng/mL
[9]; female, 100 mg/kg bw/day
  concentration at 29 day: 136 ng/mL
[9]; male, 10 mg/kg bw/day
  concentration at 29 day: 0.441 ng/mL
[9]; male, 30 mg/kg bw/day
  concentration at 29 day: 1.79 ng/mL
[9]; male, 100 mg/kg bw/day
  concentration at 29 day: 18.3 ng/mL
[9]; 10 mg/kg bw/day, F
  Hepatic Portal Vein Blood Mean Conc.: 19.4 ng/mL
  Hepatic Portal Vein Blood Mean Conc. Ratio: 1
[9]; 10 mg/kg bw/day, M
  Hepatic Portal Vein Blood Mean Conc.: 24.4 ng/mL
  Hepatic Portal Vein Blood Mean Conc. Ratio: 1
[9]; 30 mg/kg bw/day, F
  Hepatic Portal Vein Blood Mean Conc.: 85.0 ng/mL
  Hepatic Portal Vein Blood Mean Conc. Ratio: 4.4
[9]; 30 mg/kg bw/day, M
  Hepatic Portal Vein Blood Mean Conc.: 68.2 ng/mL
  Hepatic Portal Vein Blood Mean Conc. Ratio: 2.8
[9]; 100 mg/kg bw/day, F
  Hepatic Portal Vein Blood Mean Conc.: 334 ng/mL
  Hepatic Portal Vein Blood Mean Conc. Ratio: 17.2
[9]; 100 mg/kg bw/day, M
  Hepatic Portal Vein Blood Mean Conc.: 345 ng/mL
  Hepatic Portal Vein Blood Mean Conc. Ratio: 14.1
